Results reported in publication PMC2849726 (Journal of medicinal chemistry, 2010).
In brackets after ≈: the same amount, converted by molar mass. Entries after “also recorded” stand apart in the source; their conditions may differ.

Experiments:
[1] = test system: SK-BR-3 (estrogen receptor negative, HER2 over-expressing luminal-like breast cancer); experiment: Cell growth inhibition assay; assay type: cell-based, human
Outline: (§1)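 Cells were grown in RPMI-1640 with 10% FBS and antibiotics at 37 °C in 5% CO2. Freshly trypsinized cells were seeded and test compound added from DMSO-diluted stock, then incubated 72 h after attachment. Cells were fixed with 10% TCA and stained 10 min with 0.4% SRB in 1% HOAc. Bound dye was dissolved in 10 mM trizma base and A515 read. ED50 is the concentration giving 50% reduction in net protein increase versus control, averaged over at least three independent determinations.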

[2] = test system: MCF-7 (estrogen receptor positive luminal-like breast cancer); experiment: Cell growth inhibition assay; assay type: cell-based, human
Outline: as §1

ZR-75-1 xenograft = experiment: Antitumor activity in vivo, ZR-75-1 xenograft; set-up: species or system SCID mice; settings: 10 mg/kg i.p. qod to end
Outline: (§2)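 Human tumour cells were grown in RPMI 1640 with 10% heat-inactivated FBS, 2 mM glutamine and antibiotics, harvested in log phase and resuspended in PBS at 5 × 10^7 cells/mL. 1 × 10^7 cells were given s.c. in the right flank. Test compound was dosed i.p. at 10 mg/kg qod to end in 4% benzyl alcohol/6% cremophor/90% D5W. Controls were vehicle i.p. qod and paclitaxel 20 mg/kg i.p. q4d × 5. Caliper tumour volume = w²×l/2. %TGD was calculated from mean time to endpoint, with logrank P ≤ 0.05. At least five animals per group.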

PC-3 xenograft = experiment: Antitumor activity in vivo, PC-3 xenograft; set-up: species or system SCID mice; settings: 10 mg/kg i.p. qod to end
Outline: as §2

MDA-MB-231 xenograft = experiment: Antitumor activity in vivo, MDA-MB-231 xenograft; set-up: species or system SCID mice; settings: 10 mg/kg i.p. qod to end
Outline: as §2

CK2α1 = CK2α1 (Homo sapiens, UniProt P68400); experiment: Kinases inhibition assay, CK2α1; assay type: biochemical; settings: preliminary, Table 3 in supporting information
ABL = ABL (Homo sapiens, UniProt P00519); experiment: Kinases inhibition assay, ABL; assay type: biochemical; settings: preliminary, Table 3 in supporting information
AKT1 = AKT1 (Homo sapiens, UniProt P31749); experiment: Kinases inhibition assay, AKT1; assay type: biochemical; settings: preliminary, Table 3 in supporting information
[3] = test system: human breast cancer cell lines; experiment: Cell line panel; assay type: cell-based; settings: total 29 cell lines, unpublished data
[4] = test system: mammary gland side branching; experiment: Preliminary in vivo evaluation, mammary gland side branching; settings: BRCA1/p53 and wild-type mice, unpublished data
[5] = test system: MCF-7 (estrogen receptor positive luminal-like breast cancer); settings: cited from earlier work
[6] = test system: SK-BR-3 (estrogen receptor negative, HER2 over-expressing luminal-like breast cancer); settings: cited from earlier work
[7] = test system: ZR-75-1 (estrogen receptor positive, HER2 over-expressing luminal-like breast cancer); experiment: Cell growth inhibition assay; assay type: cell-based, human; settings: for IC50: Homo sapiens, ZR-75-1, read-out: IC50 against the ZR-75-1 cell lines
Outline: as §1

[8] = test system: ER+ and HER2++ breast cancer cells; settings: more selective than TAM; cited from earlier work

CK2α1, sequence (P68400 whole entry): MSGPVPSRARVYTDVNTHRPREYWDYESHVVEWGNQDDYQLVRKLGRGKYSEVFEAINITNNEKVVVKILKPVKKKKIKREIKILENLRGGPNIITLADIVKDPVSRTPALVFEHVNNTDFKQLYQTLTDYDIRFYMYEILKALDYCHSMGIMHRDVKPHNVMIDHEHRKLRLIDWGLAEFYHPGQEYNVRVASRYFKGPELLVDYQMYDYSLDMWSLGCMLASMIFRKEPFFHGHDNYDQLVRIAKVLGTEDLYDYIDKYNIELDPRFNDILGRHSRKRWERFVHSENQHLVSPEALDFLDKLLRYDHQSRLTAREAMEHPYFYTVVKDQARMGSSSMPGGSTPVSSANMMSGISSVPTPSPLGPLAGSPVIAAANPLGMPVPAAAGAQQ
ABL, sequence (P00519 whole entry, species assumed): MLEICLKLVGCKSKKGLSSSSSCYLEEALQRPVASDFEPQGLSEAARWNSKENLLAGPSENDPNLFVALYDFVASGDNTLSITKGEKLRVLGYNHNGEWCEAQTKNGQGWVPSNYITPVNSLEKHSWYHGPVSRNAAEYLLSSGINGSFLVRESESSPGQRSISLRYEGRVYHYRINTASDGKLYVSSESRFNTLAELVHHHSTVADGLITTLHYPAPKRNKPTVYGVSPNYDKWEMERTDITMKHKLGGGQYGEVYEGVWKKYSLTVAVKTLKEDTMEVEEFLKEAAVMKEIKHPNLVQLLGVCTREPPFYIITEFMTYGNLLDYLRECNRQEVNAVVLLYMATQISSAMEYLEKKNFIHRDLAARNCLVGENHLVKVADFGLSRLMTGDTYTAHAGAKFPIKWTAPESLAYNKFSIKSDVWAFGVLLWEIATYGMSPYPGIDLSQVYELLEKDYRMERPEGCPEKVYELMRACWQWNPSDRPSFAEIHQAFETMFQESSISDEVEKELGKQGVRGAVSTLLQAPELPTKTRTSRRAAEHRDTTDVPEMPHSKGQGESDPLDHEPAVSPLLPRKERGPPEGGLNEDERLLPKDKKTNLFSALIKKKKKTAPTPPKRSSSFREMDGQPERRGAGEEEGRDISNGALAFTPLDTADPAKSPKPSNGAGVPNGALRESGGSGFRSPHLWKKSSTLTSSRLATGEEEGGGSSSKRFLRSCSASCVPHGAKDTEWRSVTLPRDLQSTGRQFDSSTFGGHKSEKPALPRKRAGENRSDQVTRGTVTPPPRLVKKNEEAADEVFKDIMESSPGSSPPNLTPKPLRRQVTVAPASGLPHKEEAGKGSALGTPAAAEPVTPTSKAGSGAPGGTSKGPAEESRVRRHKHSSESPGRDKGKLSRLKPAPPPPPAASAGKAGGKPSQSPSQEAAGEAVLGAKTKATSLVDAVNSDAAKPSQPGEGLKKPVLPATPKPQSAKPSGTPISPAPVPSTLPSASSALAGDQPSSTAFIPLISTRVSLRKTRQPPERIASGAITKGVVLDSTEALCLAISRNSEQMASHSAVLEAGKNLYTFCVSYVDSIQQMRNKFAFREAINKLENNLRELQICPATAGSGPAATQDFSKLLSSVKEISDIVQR
AKT1, sequence (P31749 whole entry, species assumed): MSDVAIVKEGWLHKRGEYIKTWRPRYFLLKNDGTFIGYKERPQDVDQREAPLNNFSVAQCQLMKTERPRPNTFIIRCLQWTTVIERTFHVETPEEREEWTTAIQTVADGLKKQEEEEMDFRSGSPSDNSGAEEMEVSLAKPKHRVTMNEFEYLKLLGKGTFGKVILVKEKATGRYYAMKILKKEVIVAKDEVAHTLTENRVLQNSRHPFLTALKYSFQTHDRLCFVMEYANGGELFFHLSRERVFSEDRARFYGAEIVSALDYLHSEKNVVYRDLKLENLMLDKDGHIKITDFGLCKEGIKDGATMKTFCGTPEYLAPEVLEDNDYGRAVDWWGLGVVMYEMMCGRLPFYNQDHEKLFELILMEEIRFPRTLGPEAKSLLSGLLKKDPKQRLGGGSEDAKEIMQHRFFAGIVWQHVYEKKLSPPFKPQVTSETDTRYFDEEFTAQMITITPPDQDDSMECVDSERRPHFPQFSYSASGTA

**Q.** Which “anti-breast cancer activity (in words)” value ([1]; only SK-BR-3 tested) does the source give for `Cc1ccc2c(=O)oc3c4ccccc4ccc3c2c1` [Compound 58, 9-Methyl-6H-dibenzo[c,h]chromen-6-one] here?
**A.** The value was “inactive”.

**Q.** With `CCc1cccc2c1ccc1c3oc(C)cc3c(=O)oc21` [Compound 51, 6-Ethyl-2-methyl-11H-benzo[h]furo[3,2-c]chromen-11-one] as the compound, how does the “activity against MCF-7 (in words)” value [2] read?
**A.** Its value is “completely inactive”.

**Q.** Which results are given for `CCc1cccc2c1ccc1c3occ(C)c3c(=O)oc21` [Compound 2]?
**A.** ZR-75-1 tumor xenograft growth (in words) (ZR-75-1 xenograft): potent activity; also recorded: significant reduction in growth; effect on PC-3 xenograft (in words) (PC-3 xenograft): no effect; effect on MDA-MB-231 xenograft (in words) (MDA-MB-231 xenograft): no effect; suppression of CK2α1 (in words) (CK2α1): significantly suppressed; suppression of ABL (in words) (ABL): significantly suppressed; suppression of AKT1 (in words) (AKT1): significantly suppressed; share of human breast cancer cell lines against which effective [3]: approximately 40%; mammary gland side branching (in words) [4]: dramatically reduced; activity relative to 1 against MCF-7 [5]: about twice as active; activity relative to 1 against SK-BR-3 [6]: about twice as active

**Q.** For `CCCc1cccc2c1ccc1c3occ(C)c3c(=O)oc21` [Compound 20, 1-Methyl-6-propyl-11H-benzo[h]furo[3,2-c]chromen-11-one], which SK-BR-3/MCF-7 selectivity ratio [1] is on record?
**A.** Its SK-BR-3/MCF-7 selectivity ratio is “approximately 12 fold”.

**Q.** And the ZR-75-1/SK-BR-3 selectivity ratio [7]?
**A.** Its ZR-75-1/SK-BR-3 selectivity ratio is “threefold”.

**Q.** And the IC50 [7]?
**A.** The IC50 was 0.2 µg/mL (≈ 0.684 µM).

**Q.** For `Cc1cccc2c1ccc1c3occ(C)c3c(=O)oc21` [Compound 1, Neo-tanshinlactone], which “selectivity relative to TAM” value [8] is on record?
**A.** Its value is 20 fold.

**Q.** With `Cc1coc2c1c(=O)oc1c3cccc(C(C)Br)c3ccc21` (stereo not drawn) [Compound 24, 6-(1-Bromoethyl)-1-methyl-11H-benzo[h]furo[3,2-c]chromen-11-one] as the compound, how does the “potency relative to 1 against SK-BR-3” value [1] read?
**A.** Its value is “two- to three-fold more potent than 1”.

**Q.** And the “potency relative to 1 against ZR-75-1” value [7]?
**A.** The value was “two- to three-fold more potent than 1”.

**Q.** Which results are given for `Cc1coc2c1c(=O)oc1c3cccc(C(C)C)c3ccc21` [Compound 19, 6-Isopropyl-1-methyl-11H-benzo[h]furo[3,2-c]chromen-11-one]?
**A.** ZR-75-1/SK-BR-3 selectivity ratio [7]: tenfold; IC50 [7]: 0.3 µg/mL (≈ 1.03 µM)

**Q.** With `COc1cccc2c1ccc1c3occ(C)c3c(=O)oc21` [Compound 21, 6-Methoxy-1-methyl-11H-benzo[h]furo[3,2-c]chromen-11-one] as the compound, how does the ZR-75-1/MCF-7 selectivity ratio ([7]; more active against ZR-75-1 than MCF-7) read?
**A.** Its ZR-75-1/MCF-7 selectivity ratio is 23 fold.
